These molecules were tested against T1, Cannabinoid receptor 2 (Homo sapiens, UniProt P34972) (assay: Binding affinity against human CB2 receptor expressed in CHO cells by using WIN-55212-2 Mesylate [573H] as Radioactive tracer).
Assay type: cell-based
Summary of the method: (§1)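 Membranes (50 µg) from CHO-K1 cells expressing human CB2 or CB1. Tracer is [5,7-3H]WIN 55,212-2 mesylate for CB2 and CP55,940 for CB1, routinely at 10 nM. Incubated with test compound in HEPES pH 7.4 buffer (EDTA, MgCl₂, 0.3% BSA) for 2 h at room temperature with shaking. Bound label is collected by filtration and counted by scintillation. Single-point values are % inhibition at […] test compound.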

T1 sequence (P34972 whole entry): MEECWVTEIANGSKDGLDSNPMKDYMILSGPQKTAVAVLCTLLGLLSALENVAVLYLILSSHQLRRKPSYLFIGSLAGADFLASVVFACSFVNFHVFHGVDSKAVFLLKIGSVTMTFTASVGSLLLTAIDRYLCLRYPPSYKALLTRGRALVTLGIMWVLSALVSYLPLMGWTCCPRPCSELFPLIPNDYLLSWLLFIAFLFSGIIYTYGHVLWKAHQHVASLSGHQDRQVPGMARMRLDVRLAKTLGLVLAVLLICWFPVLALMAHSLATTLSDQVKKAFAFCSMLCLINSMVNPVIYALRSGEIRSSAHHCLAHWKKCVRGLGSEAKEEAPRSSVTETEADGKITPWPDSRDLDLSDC

`COc1cccc2c(C(=O)N[C@H]3C4(C)CCC(C4)C3(C)C)c(C)n(CCN3CCOCC3)c12` (some centres undefined) and `COc1cccc2c(C(=O)N[C@@H]3C4(C)CCC(C4)C3(C)C)c(C)n(CCN3CCOCC3)c12` (some centres undefined) are within 1.5-fold of each other in Ki: 30 nM for the first, 41 nM for the second.

Going from `COC(=O)[C@H](Cc1ccccc1)NC(=O)c1c(C)n(CCN2CCOCC2)c2ccccc12` to `COc1cccc2c(C(=O)N[C@@H](Cc3ccccc3)C(C)=O)c(C)n(CCN3CCOCC3)c12`, the Ki falls from 250 nM to 8 nM (31-fold).

Going from `COc1cccc2c(C(=O)N[C@@H]3C(C)(C)[C@@H]4CC[C@@]3(C)C4)c(C)n(CCN3CCCCC3)c12` to `COc1cccc2c(C(=O)NC3C(C)(C)[C@@H]4CC[C@@]3(C)C4)c(C)n(CCCN3CCOCC3)c12` (some centres undefined), the Ki falls from 89 nM to 25 nM (3.6-fold). The second binds more tightly here.

First: COc1cccc2c(C(=O)N[C@@H](C)Cc3ccccc3)cn(CCN3CCOCC3)c12
Second: COc1cccc2c(C(=O)N[C@H](C)Cc3ccccc3)c(C)n(CCN3CCOCC3)c12
The Ki of the first is 3.7-fold lower: 71 nM for the first, 263 nM for the second. The first binds more tightly here.

Going from `COC(=O)[C@H](Cc1cccc(Cl)c1)NC(=O)c1c(C)n(CCN2CCOCC2)c2c(OC)cccc12` to `COC(=O)[C@H](Cc1cccs1)NC(=O)c1c(C)n(CCN2CCOCC2)c2c(OC)cccc12`, the Ki falls from 31 nM to 12 nM (2.6-fold). The second binds more tightly here.

Compared with `COC(=O)[C@H](Cc1cscn1)NC(=O)c1c(C)n(CCN2CCOCC2)c2c(OC)cccc12`, `CNC(=O)[C@H](Cc1ccccc1)NC(=O)c1c(C)n(CCN2CCOCC2)c2c(OC)cccc12` is 15-fold higher in Ki: 20 nM for the first, 294 nM for the second.

Compared with `CO/N=C(\C)[C@H](Cc1ccccc1)NC(=O)c1c(C)n(CCN2CCOCC2)c2c(OC)cccc12`, `CCC(=O)[C@H](Cc1ccccc1)NC(=O)c1c(C)n(CCN2CCOCC2)c2c(OC)cccc12` is 7.7-fold lower in Ki: 184 nM for the first, 24 nM for the second.

Going from `COCCn1c(C)c(C(=O)NC2C(C)(C)[C@@H]3CC[C@@]2(C)C3)c2cccc(OC)c21` (some centres undefined) to `COc1cccc2c(C(=O)NC3C(C)(C)[C@@H]4CC[C@@]3(C)C4)c(C)n(CCN(C)C)c12` (some centres undefined), the Ki rises from 60 nM to 505 nM (8.4-fold).

First: COc1cc(F)cc2c(C(=O)N[C@H]3C4(C)CCC(C4)C3(C)C)c(C)n(CCN3CCOCC3)c12 (some centres undefined)
Second: COc1cc(Cl)cc2c(C(=O)N[C@@H]3C4(C)CCC(C4)C3(C)C)c(C)n(CCN3CCOCC3)c12 (some centres undefined)
The Ki of the first is 14-fold lower: 18 nM for the first, 251 nM for the second. The first binds more tightly here.

Going from `CCCCCn1c(C)c(C(=O)NC2C(C)(C)[C@@H]3CC[C@@]2(C)C3)c2cccc(OC)c21` (some centres undefined) to `CCc1c(C(=O)N[C@H]2C3(C)CCC(C3)C2(C)C)c2cccc(OC)c2n1CCN1CCOCC1` (some centres undefined), the Ki rises from 5 nM to 103 nM (21-fold).

`COc1cccc2c(C(=O)N[C@@H](Cc3ccccc3)c3ccon3)c(C)n(CCN3CCOCC3)c12` and `COc1cccc2c(C(=O)N[C@@H](Cc3ccccc3)c3ccno3)c(C)n(CCN3CCOCC3)c12` are within 1.5-fold of each other in Ki: 235 nM for the first, 169 nM for the second.

Going from `COc1cccc2c(C(=O)NC3CC(C)(C)CCC3(C)C)c(C)n(CCN3CCOCC3)c12` (centres undefined) to `COc1cccc2c(C(=O)NC3CCCC3(C)C)c(C)n(CCN3CCOCC3)c12` (centres undefined), the Ki rises from 38 nM to 205 nM (5.4-fold). The first binds more tightly here.

`COc1cccc2c(C(=O)N[C@@H]3C4(C)CCC(C4)C3(C)C)cn(CCN3CCOCC3)c12` (some centres undefined) and `COc1cccc2c(C(=O)NC3C4(C)CCC(C4)C3(C)C)cn(CCN3CCOCC3)c12` (centres undefined) are within 1.5-fold of each other in Ki: 13 nM for the first, 12 nM for the second.

`COc1cccc2c(C(=O)NC3CC(C)(C)CCC3(C)C)cn(CCN3CCOCC3)c12` (centres undefined) gave a Ki of 22 nM.

The molecules below were run against T2, Cannabinoid receptor 1 (Homo sapiens, UniProt P21554) (assay: Binding affinity against human Cannabinoid receptor 1 expressed in CHO cells by using CP-55940 as Radioactive tracer).
T2 sequence (P21554 whole entry): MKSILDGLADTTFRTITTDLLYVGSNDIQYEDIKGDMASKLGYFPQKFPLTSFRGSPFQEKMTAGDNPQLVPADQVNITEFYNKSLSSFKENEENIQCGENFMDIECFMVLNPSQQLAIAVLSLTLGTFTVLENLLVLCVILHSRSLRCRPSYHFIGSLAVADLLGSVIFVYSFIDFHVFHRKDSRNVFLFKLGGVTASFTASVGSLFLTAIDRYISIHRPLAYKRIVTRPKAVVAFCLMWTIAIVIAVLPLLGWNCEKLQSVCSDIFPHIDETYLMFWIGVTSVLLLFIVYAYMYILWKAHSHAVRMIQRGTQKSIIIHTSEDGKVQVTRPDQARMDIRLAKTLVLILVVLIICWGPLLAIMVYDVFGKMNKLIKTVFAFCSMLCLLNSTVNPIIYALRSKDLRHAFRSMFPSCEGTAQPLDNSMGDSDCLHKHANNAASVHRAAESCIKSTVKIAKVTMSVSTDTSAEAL
Assay type: cell-based

`CCCCCOc1cc(/C=C/C(=O)N[C@@H](Cc2ccc(O)cc2)C(=O)OC)ccc1OC` and `COC(=O)[C@H](Cc1ccccc1)NC(=O)c1c(C)n(CCN2CCOCC2)c2c(OC)cccc12` are within 1.5-fold of each other in Ki: 5700 nM for the first, 4000 nM for the second.

The molecules below were run against T1, Cannabinoid receptor 2 (assay: Displacement of WIN-55212-2-Mesylate [573H] from human CB2 receptor expressed in CHO cells at 100 nM).
Assay type: cell-based
Summary of the method: as §1

Going from `CCCc1c(C(=O)N[C@@H]2C3(C)CCC(C3)C2(C)C)c2cccc(OC)c2n1CCN1CCOCC1` (some centres undefined) to `COc1cccc2c(C(=O)NC3C4(C)CCC(C4)C3(C)C)c(C)n(CCN3CCCC3)c12` (centres undefined), the inhibition rises from 6% to 25%.

Compared with `COc1ccc(Br)c2c(C(=O)N[C@@H]3C4(C)CCC(C4)C3(C)C)c(C)n(CCN3CCOCC3)c12` (some centres undefined), `COc1ccc(Cl)c2c(C(=O)N[C@@H]3C4(C)CCC(C4)C3(C)C)c(C)n(CCN3CCOCC3)c12` (some centres undefined) is lower in inhibition: 42% for the first, 11% for the second.

`COc1cccc2c(C(=O)N[C@H](C#N)Cc3ccccc3)c(C)n(CCN3CCOCC3)c12` and `CC[C@H](Cc1ccccc1)NC(=O)c1c(C)n(CCN2CCOCC2)c2c(OC)cccc12` are the same in inhibition: 18% for the first, 18% for the second.

Going from `COC[C@H](Cc1ccccc1)NC(=O)c1c(C)n(CCN2CCOCC2)c2c(OC)cccc12` to `COc1cccc2c(C(=O)N[C@@H](Cc3ccccc3)C(=O)N(C)C)c(C)n(CCN3CCOCC3)c12`, the inhibition rises from 6% to 29%.

Going from `COc1cccc2c(C(=O)N[C@@H](Cc3ccccc3)c3cc[nH]n3)c(C)n(CCN3CCOCC3)c12` to `COc1ccc2c(C(=O)N[C@@H]3C4(C)CCC(C4)C3(C)C)c(C)n(CCN3CCOCC3)c2c1OC` (some centres undefined), the inhibition falls from 7% to 0%.

Compared with `COc1c(Cl)ccc2c(C(=O)N[C@@H]3C4(C)CCC(C4)C3(C)C)c(C)n(CCN3CCOCC3)c12` (some centres undefined), `COc1cc(OC)c2c(c1)c(C(=O)N[C@@H]1C3(C)CCC(C3)C1(C)C)c(C)n2CCN1CCOCC1` (some centres undefined) is lower in inhibition: 15% for the first, 0% for the second.

`COc1ccc(C#N)c2c(C(=O)N[C@@H]3C4(C)CCC(C4)C3(C)C)c(C)n(CCN3CCOCC3)c12` (some centres undefined) gave an inhibition of 33%.

The molecules below were run against T1, Cannabinoid receptor 2 (assay: Binding affinity against human Cannabinoid receptor 2 expressed in CHO cells by using WIN-55212-2 Mesylate [573H] as Radioactive tracer).
Assay type: cell-based
Summary of the method: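 Membranes (50 µg) from CHO-K1 cells expressing human CB2 or CB1. Incubated with test compound in HEPES pH 7.4 buffer (EDTA, MgCl₂, 0.3% BSA) for 2 h at room temperature with shaking. Bound label is collected by filtration and counted by scintillation.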

`CCCCCOc1cc(/C=C/C(=O)N[C@@H](Cc2ccccc2)C(=O)OC)ccc1OC` and `CCCCCOc1cc(/C=C/C(=O)N[C@@H](Cc2ccc(O)cc2)C(=O)OC)ccc1OC` are within 1.5-fold of each other in Ki: 86 nM for the first, 120 nM for the second.

`COC(=O)[C@H](Cc1ccccc1)NC(=O)c1c(C)n(CCN2CCOCC2)c2c(OC)cccc12` showed a Ki of 8 nM.

The molecules below were run against T2, Cannabinoid receptor 1 (assay: Binding affinity against human Cannabinoid receptor 1 expressed in CHO cells by using CP-55940 as Radioactive tracer at 1 uM).
Assay type: cell-based

For `CCCCCOc1cc(/C=C/C(=O)N[C@@H](Cc2ccccc2)C(=O)OC)ccc1OC`, the inhibition was 51%.

Organism: Mus musculus
Assay: Inhibition of LPS-induced nuclear factor-kappa B (NFkB) activation and TNF production in mouse
Assay type: functional, organism-based
Summary of the method: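 Female Balb/c mice, 6–8 weeks old, n=8 per group, received LPS (E. coli 0111:B4) at 50 ug/kg i.p. in sterile saline. Blood was taken 90 min later and serum TNF-α measured by ELISA. Compound was dosed i.v. or orally, as solutions in various vehicles, before or at the time of LPS injection.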

Compared with `Cc1c(C(=O)c2cccc3ccccc23)c2cccc3c2n1[C@H](CN1CCOCC1)CO3` [WIN-552122], `COC(=O)[C@H](Cc1ccccc1)NC(=O)c1c(C)n(CCN2CCOCC2)c2c(OC)cccc12` is 1.5-fold higher in IC50: 8000 nM for the first, 12000 nM for the second. The first is the more potent here.

Each molecule was assayed against Cannabinoid receptor (Homo sapiens) (UniProt P34972+P21554) (assay: Ratio of binding affinity of the CB1 receptor to that of CB2 receptor; NT means not tested).
Sequence of Cannabinoid receptor (Homo sapiens) (P21554 whole entry, looked up): as the sequence (P21554 whole entry) above
Sequence of Cannabinoid receptor (Homo sapiens) (P34972 whole entry, looked up): as the sequence (P34972 whole entry) above
Assay type: protein assay
Summary of the method: as §1

Work on `CCCCCOc1cc(/C=C/C(=O)N[C@@H](Cc2ccccc2)C(=O)OC)ccc1OC` yielded a Ratio of 0.59.
